In ChEMBL document CHEMBL1124689, “Thienylpyrazoloquinolines with high affinity to benzodiazepine receptors: continuous shift from inverse agonist to agonist properties depending on the size of the alkyl substituent” (J Med Chem, 1989):
Activity calls are given as the source filed them. The calls are words filed in the database; no cut-off is given here.

Tests used:
Mus musculus [1] = species on record: Mus musculus; assay: Agonist activity was evaluated by inhibition of the PTZ-induced convulsions at a PTZ dose of 125 mg/ kg; type: functional; details: PTZ 125 mg/kg
Summary of the method: (§1)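 Male mice, groups of 8–16; test compound given iv, then immediately PTZ 125 mg/kg sc (convulsive dose). Endpoint: prevention of tonic convulsions and death over 2 h; dose protecting 50% computed by probit method with 95% confidence limits; partial activity given as percentage of animals affected at a stated dose.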

Mus musculus [2] = assay: Inverse agonist activity was evaluated by potentiation of the pentylenetetrazole (PTZ) (90 mg/kg) induced convulsions; type: functional
Summary of the method: (§2)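 Male mice, groups of 8–16, given test compound iv and immediately challenged with subconvulsive PTZ (75 or 90 mg/kg sc). Tonic convulsions and death recorded over 2 h; dose producing effect in 50% derived by probit method with 95% confidence limits, or percentage of animals affected at a single dose.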

Mus musculus [3] = assay: Inhibition of tonic convulsions and death in mice after administration of 2.5 mg/kg of compound intravenously; type: functional; details: route intravenous
Summary of the method: (§3)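 Proconvulsant (inverse agonist) assay in groups of 8–16 male mice. Each mouse received the compound iv and was immediately challenged with a sub-convulsive dose of pentylenetetrazole sc, either 75 or 90 mg/kg. Animals were watched for 2 h for tonic convulsions and death. The value is the percentage of animals affected at the stated dose.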

[4] = target: GABA-A receptor; anion channel; assay: Displacing potential to [3H]diazepam binding to benzodiazepine receptor in Wistar rat cerebral cortex; type: tissue-based
Mus musculus [5] = assay: Inverse agonist activity was evaluated by potentiation of the pentylenetetrazole (PTZ) (75 mg/kg) induced convulsions; inactive to 10; type: functional, organism-based; summary of the method: as §2
Mus musculus [6] = assay: Inhibition to produce tonic convulsions and death in mice after administration of 10 mg/kg intravenously; type: functional; details: route intravenous; summary of the method: as §3
Mus musculus [7] = assay: Inverse agonist activity was evaluated by potentiation of the pentylenetetrazole (PTZ) (75 mg/kg) induced convulsions; type: functional; summary of the method: as §2
Mus musculus [8] = assay: Inverse agonist activity was evaluated by potentiation of the pentylenetetrazole (PTZ) (90 mg/kg) induced convulsions; inactive to 10; type: functional, organism-based; summary of the method: as §2
Mus musculus [9] = species on record: Mus musculus; assay: Agonist activity was evaluated by inhibition of the PTZ-induced convulsions at a PTZ dose of 125 mg/ kg; inactive to 10; type: functional, organism-based; set-up: dose 125 mg/ kg; summary of the method: as §1

SMILES	ED50 (Mus musculus [1])	ED50 (Mus musculus [2])	Ki [4]	other results
O=C1C2C=Nc3ccccc3C2=NN1c1ccc(Cl)cc1 (centres undefined) [CGS-9896]	0.07 mg/kg			
Cc1ccc2c(c1)ncc1c(=O)n(-c3cccs3)[nH]c12		0.57 mg/kg	410 pM	inhibition in vivo at 2.5 mg/kg (Mus musculus [3]): 62.5%
CCCCc1ccc(-n2[nH]c3c(cnc4cc(C)ccc43)c2=O)s1	0.22 mg/kg		1480 pM	
CCc1cc(-n2[nH]c3c(cnc4cc(C)ccc43)c2=O)cs1			410 pM	ED50 (Mus musculus [5]): inactive; inhibition in vivo at 10 mg/kg (Mus musculus [6]): 50%
O=C1C2C=Nc3ccccc3C2=NN1c1ccccc1 (centres undefined) [CGS-8216]		0.2 mg/kg		ED50 (Mus musculus [5]): inactive
CCCc1csc(-n2[nH]c3c(cnc4cc(C)ccc43)c2=O)c1	3.54 mg/kg		1010 pM	
CCc1ccc(-n2[nH]c3c(cnc4cc(C)ccc43)c2=O)s1	0.32 mg/kg		1020 pM	
Cc1ccc2c(c1)ncc1c(=O)n(-c3ccc(C)s3)[nH]c12	0.16 mg/kg		320 pM	
Cc1ccc2c(c1)ncc1c(=O)n(-c3ccsc3)[nH]c12		0.14 mg/kg	730 pM	ED50 (Mus musculus [7]): 0.43 mg/kg
CN1C(=O)CN=C(c2ccccc2)c2cc(Cl)ccc21 [DIAZEPAM]	0.15 mg/kg			
Cc1csc(-n2[nH]c3c(cnc4cc(C)ccc43)c2=O)c1		5.15 mg/kg	480 pM	ED50 (Mus musculus [5]): inactive
Cc1ccc2c(c1)ncc1c(=O)n(-c3csc(C)c3)[nH]c12		0.13 mg/kg	320 pM	ED50 (Mus musculus [7]): 0.47 mg/kg
CCCc1cc(-n2[nH]c3c(cnc4cc(C)ccc43)c2=O)cs1			1040 pM	ED50 (Mus musculus [8]): inactive; ED50 (Mus musculus [9]): inactive
CCOC(=O)c1cc2c(cn1)[nH]c1ccccc12		0.46 mg/kg		ED50 (Mus musculus [7]): 1 mg/kg
CCc1csc(-n2[nH]c3c(cnc4cc(C)ccc43)c2=O)c1	5.15 mg/kg		600 pM	
